# Assays:
# Assay type in all cases: ADME, organism-based
# [1] = Cmax in Sprague-Dawley rat at 5 mg/kg, iv by LC-MS/MS analysis; set-up: dose 5 mg/kg, route intravenous; settings: in vivo
# Summary of the method: (§1)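 Male Sprague-Dawley rats (n = 5) given the homodisulfide intravenously at 5 mg/kg. Blood collected up to 7 days into heparin/NEM tubes. Plasma analyzed by LC-MS/MS for both monomer and dimer. Noncompartmental AUC, Cl and Vd calculated. Mean ± S.D.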
# [2] = Tmax in Sprague-Dawley rat at 5 mg/kg, iv by LC-MS/MS analysis; set-up: dose 5 mg/kg, route intravenous; settings: in vivo
# [3] = Volume of distribution in Sprague-Dawley rat at 5 mg/kg, iv by LC-MS/MS analysis; set-up: dose 5 mg/kg, route intravenous; settings: in vivo
# [4] = AUC(0 to infinity) in Sprague-Dawley rat at 5 mg/kg, iv by LC-MS/MS analysis; set-up: dose 5 mg/kg, route intravenous, time infinity; settings: plasma; summary of the method: as §1
# [5] = AUC(0 to last) in Sprague-Dawley rat at 5 mg/kg, iv by LC-MS/MS analysis; set-up: time 0 - last, dose 5 mg/kg, route intravenous; settings: plasma; summary of the method: as §1
# [6] = Clearance in Sprague-Dawley rat at 5 mg/kg, iv by LC-MS/MS analysis; set-up: dose 5 mg/kg, route intravenous; settings: in vivo; summary of the method: as §1
# [7] = Elimination half life in Sprague-Dawley rat at 5 mg/kg, iv by LC-MS/MS analysis; set-up: dose 5 mg/kg, route intravenous; settings: in vivo, read-out: beta t1/2 (converted)
# Summary of the method: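 Male Sprague-Dawley rats received a single IV dose of either 10 mg/kg parent drug (n = 6) or 5 mg/kg homodisulfide (n = 5), in 50 mM HEPES-buffered saline, pH 7.4. Blood was collected into NEM-containing heparinized tubes for up to 7 days. Parent drug and homodisulfide in plasma were quantified by LC-MS/MS. Terminal t1/2β was calculated as 0.693/λz.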
smiles,measurement,setting,value
O=C(O)c1cccc(-c2cccc(CCSSCCc3cccc(-c4cccc(C(=O)O)c4)c3C(=O)O)c2C(=O)O)c1,Cmax,[1],104 µg/mL
same,Tmax,[2],6.6 min
same,Vd,[3],209 L/kg
same,AUC(0-inf),[4],3540 µg·h/mL
same,AUC(0-t),[5],2490 µg·h/mL
same,clearance,[6],1.5 mL/h/kg
same,half-life,[7],101 h
